Our source for the Tm and folding enthalpy values is the array DNA melting data of Ke et al. (doi:10.1101/2024.01.08.574731).

Data set [1] is described as follows: melting temperature; fluorescence melt of hairpins on a sequencing array, two-state fit, raised by 9.35 °C to match UV melts. Conditions: sodium 0.088 M. The procedure, abridged:
(§1)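 Folding enthalpy and melting temperature were estimated with bootstrapped two-state fits and combined across four replicates by inverse-variance weighting, with fitted temperatures raised by 9.35 °C to match UV melts. The data were Cy3 fluorescence of library hairpins, with annealed Cy3 and quencher oligos, on a sequenced MiSeq flow cell in 50 mM Na-HEPES pH 8.0, 25 mM NaCl, imaged in 2.5 °C steps up to 60 °C and normalised to pre-quench Cy3 and control constructs.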

Data set [2] in a line: folding enthalpy; higher = less favourable; fluorescence melt of hairpins on a sequencing array, two-state fit. Conditions: sodium 0.088 M. The procedure, abridged:
as §1

In the case of GTGACCGGAAACGGTCGC (.(((((....))))).), the Tm in data set [1] is 63.5 °C. Besides, the folding enthalpy in data set [2] is -19.9 kcal/mol.

GCTCGCGAAAGCGTGAGC ((((((....)))..))): in data set [1], the Tm amounted to 53.4 °C. Also, the folding enthalpy in data set [2] was -18 kcal/mol.

As for GTTGGTGGAAACATCGAC ((.(.((....)).).)), the Tm in data set [1] came to 35.1 °C. The folding enthalpy in data set [2] was -21.1 kcal/mol.

GCGACGCGAAAGCACCGC (((..((....))..))): the Tm in data set [1] was determined as 55.8 °C. Besides, the folding enthalpy in data set [2] is -19.7 kcal/mol.

As to GCTGTACGAAAGTAAGC (((.(((....)))))), the Tm in data set [1] stood at 49.2 °C. Moreover, in data set [2], the folding enthalpy is -27.1 kcal/mol.

In the case of GGAGGCGAAAGCCCCTCC ((((((....)))..))), the Tm in data set [1] was 59.1 °C. Also, the folding enthalpy in data set [2] is -12.6 kcal/mol.

GCAGGTGGAAACGTCTGC ((((..(....)..)))): in data set [1], the Tm was 42.5 °C. Also, the folding enthalpy in data set [2] is -25.7 kcal/mol.

As for GCACAGCGAAAGCTCAGC ((..(((....)))..)), the Tm in data set [1] was 33.9 °C. Besides, the folding enthalpy in data set [2] was -10.5 kcal/mol.

On to GCGCAAACGAAAGTTCGC (((..(((....)))))), for which the Tm in data set [1] came out at 46.7 °C. Further, the folding enthalpy in data set [2] was -22.6 kcal/mol.

Take GGTATGGGAAACCATATC (.(((((....))))).): the Tm in data set [1] was 39.7 °C. For the same sequence, in data set [2], the folding enthalpy was -24.1 kcal/mol.

For the sequence GGGCGAGGAAACCCACCC (((.(.(....).).))), in data set [1], the Tm came to 30.9 °C. The folding enthalpy in data set [2] was -16.4 kcal/mol.

On to GGTGTCGAAAGACCACC ((((((....))).))), for which the Tm in data set [1] was 49.7 °C. The folding enthalpy in data set [2] is -27.6 kcal/mol.

On to GGACCCGGAAACGAGTCC ((((.((....)).)))), for which, in data set [1], the Tm was 49.3 °C. Also, in data set [2], the folding enthalpy was -32.4 kcal/mol.

In the case of GTGGCCGAAAGGCTTCAC ((((((....)))..))), the Tm in data set [1] is 33.6 °C. For the same sequence, in data set [2], the folding enthalpy is -12.4 kcal/mol.

Turning to GCTCGGGGAAACCCGAAC (.(((((....))))).), the Tm in data set [1] stood at 45.9 °C. The folding enthalpy in data set [2] is -12.6 kcal/mol.

For the sequence GCGTTCGAAAGAAAGCGC ((((((....)))..))), the Tm in data set [1] worked out at 53.2 °C. In addition, the folding enthalpy in data set [2] was -29.4 kcal/mol.

As to GCGTCATCGAAAGATCGC (((..(((....)))))), the Tm in data set [1] came to 44 °C. The folding enthalpy in data set [2] is -24.4 kcal/mol.

Take GAGCCGCGAAAGCGACTC (((.(((....))).))): the Tm in data set [1] is 65.3 °C. Also, the folding enthalpy in data set [2] was -26.2 kcal/mol.

In the case of GCCCTCCGAAAGGAAGGC (((.(((....))).))), in data set [1], the Tm was 53 °C. Moreover, the folding enthalpy in data set [2] is -30.8 kcal/mol.

As to GGAAGGCGAAAGCCCTCC (((.(((....))).))), the Tm in data set [1] was 48.7 °C. The folding enthalpy in data set [2] was -16.8 kcal/mol.

Turning to GACGGCGAAAGCCGGGTC ((((((....)))..))), the Tm in data set [1] came to 68.2 °C. Further, the folding enthalpy in data set [2] was -11.3 kcal/mol.

Regarding GATCTGTTAGCAGATC ((((((....)))))), the Tm in data set [1] was 52.3 °C. In addition, the folding enthalpy in data set [2] was -42.9 kcal/mol.

Turning to GGTACCCGAAAGGGCACC (((.(((....))).))), the Tm in data set [1] worked out at 55.6 °C. The folding enthalpy in data set [2] was -32.3 kcal/mol.

Take GCGGGTTCCCGC ((((....)))): the Tm in data set [1] was 67.3 °C. Moreover, the folding enthalpy in data set [2] is -23.3 kcal/mol.

For GCGCTCGAAAGAGCCGC ((((((....))).))), the Tm in data set [1] amounted to 62.4 °C. For the same sequence, in data set [2], the folding enthalpy was -18.7 kcal/mol.

GCGACCGGAAACGGTCAC (.(((((....))))).): the Tm in data set [1] was 51.4 °C. Also, in data set [2], the folding enthalpy is -12.3 kcal/mol.

GGCTGGGGAAACCTGGCC (((..((....))..))): the Tm in data set [1] came out at 51.7 °C. The folding enthalpy in data set [2] was -30.6 kcal/mol.

Turning to GCAACCGAAAGGTCGTGC ((((((....)))..))), the Tm in data set [1] amounted to 38.1 °C. Further, in data set [2], the folding enthalpy was -17.6 kcal/mol.

With CGGTCGGAAACGATGCCG ((((((....)))..))), the Tm in data set [1] came out at 38.6 °C. Further, the folding enthalpy in data set [2] was -22.1 kcal/mol.

For GTCAGAGAAATCTGAC ((((((....)))))), the Tm in data set [1] was 51.2 °C. Further, the folding enthalpy in data set [2] is -37.3 kcal/mol.

As to GGTACCGAAAGGTAACC ((((((....))).))), the Tm in data set [1] is 53.4 °C. The folding enthalpy in data set [2] is -26.9 kcal/mol.

On to GCGACGCGAAAGCTTTGC ((.(.((....)).).)), for which, in data set [1], the Tm is 44.7 °C. In addition, the folding enthalpy in data set [2] is -18.6 kcal/mol.

Regarding GGACAAGGAAACTTGTTC (.(((((....))))).), the Tm in data set [1] stood at 43 °C. Further, in data set [2], the folding enthalpy is -25.9 kcal/mol.

Consider GATCACATTCGTGATC ((((((....)))))), for which the Tm in data set [1] was found to be 59.4 °C. Further, the folding enthalpy in data set [2] is -39.2 kcal/mol.

On to GCCAGGACGAAAGTCGGC (((..(((....)))))), for which, in data set [1], the Tm amounted to 52.6 °C. In data set [2], the folding enthalpy is -27.3 kcal/mol.

On to GTGATGCGAAAGCAACAC (((.(((....))).))), for which the Tm in data set [1] turned out to be 56.4 °C. For the same sequence, in data set [2], the folding enthalpy is -33.4 kcal/mol.

As to CGTATCCGGAAACGGACG (((..(((....)))))), the Tm in data set [1] worked out at 32.5 °C. Besides, the folding enthalpy in data set [2] was -13.8 kcal/mol.
